Measured values taken from ChEMBL document CHEMBL3616459, “Antimicrobial peptides with potential for biofilm eradication: synthesis and structure activity relationship studies of battacin peptides” (J Med Chem, 2015).
Values after ≈ are worked out from the molar mass of the structure shown. Active and inactive are the calls of the source. No cut-off for these calls is given here. Non-standard residues stand in square brackets, D forms with d. Residues, ends and D or L forms follow the SMILES beside them. ξ: configuration not given here. *: point of attachment. Hexanoyl(4ξ-Me) = CCC(C)CCC(=O)*; dDab = NCC[C@@H](N)C(=O)O; Dab = NCC[C@H](N)C(=O)O

Key:
Pseudomonas syringae [1] = assay: Bactericidal activity against Pseudomonas syringae pv. actinidiae 16027 at 1 to 2 times MIC after 9 hrs by time-kill assay; type: functional, organism-based
In short: (§1)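 Time-kill assay. Overnight culture diluted in LB to mid-log phase, 10^5–10^8 CFU/mL; 100 μL added to 10 mL peptide in LB at 1×, 2×, 4× and 20× MIC. Incubated with shaking at 100 rpm, at 28 °C (Ea1501, Psa) or 37 °C (E. coli, P. aeruginosa, S. aureus). Samples at 0, 0.5, 1, 3, 6, 9 and 24 h serially diluted in 0.9% saline and plated; colonies counted after 24 h. Run in duplicate. Bactericidal means ≥2-log10 CFU/mL drop versus the no-antibiotic control.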

Staphylococcus aureus [2] = assay: Antimicrobial activity against Staphylococcus aureus after 24 hrs by spectrophotometry; type: functional
In short: (§2)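 Broth microdilution in Luria broth. Overnight culture from a single colony, grown at 28 °C (Ea1501, Psa) or 37 °C (E. coli, S. aureus), adjusted to OD600 0.6. Peptide dissolved in LB with 0.5% acetic acid as a dilution series; 50 μL peptide plus 50 μL culture per well, triplicates.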

Pseudomonas syringae [3] = assay: Inhibition of Pseudomonas syringae pv. actinidiae 16027 biofilm formation at 5 uM after 48 hrs; type: functional
In short: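 Psa16027 overnight culture (OD600 0.3) grown at 28 °C in LB. 50 μL peptide in LB (1–100 μM) plus 50 μL diluted culture, triplicates, incubated 48 h at 28 °C at 50 rpm. Wells stained with 1% crystal violet for 5 min and washed; stain solubilized in 96% ethanol and A560 read as biofilm mass. For imaging, 12-well plates were used and stained biofilms viewed at 400×.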

Pseudomonas syringae [4] = assay: Bactericidal activity against Pseudomonas syringae pv. actinidiae 16027 at 4 times MIC up to 6 hrs by time-kill assay; type: functional, organism-based; in short: as §1
Pseudomonas syringae [5] = assay: Bactericidal activity against Pseudomonas syringae pv. actinidiae 16027 at 20 times MIC up to 1 hr by time-kill assay; type: functional, organism-based; in short: as §1
Staphylococcus aureus [6] = assay: Bactericidal activity against Staphylococcus aureus at 4 to 20 times MIC after 24 hrs by time-kill assay; type: functional, organism-based; in short: as §1
[7] = test system: Pseudomonas syringae pv. actinidiae; assay: Antimicrobial activity against Pseudomonas syringae pv. actinidiae 16027 preformed biofilms after 48 hrs by crystal violet staining-based microscopy; type: functional
In short: (§3)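 Psa16027 biofilms formed 48 h without peptide, then washed. 100 μL of peptide (1, 5 or 50 μM) in LB, or LB alone, added and incubated a further 24 h at 28 °C. Crystal violet staining followed, with A560 estimation of biofilm mass and microscopy.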

Erwinia amylovora [8] = assay: Bactericidal activity against Erwinia amylovora 1501 by time-kill assay; type: functional, organism-based; in short: as §1
Staphylococcus aureus [9] = assay: Antimicrobial activity against Staphylococcus aureus preformed biofilms at 10 to 25 uM after 48 hrs; type: functional, organism-based
Pseudomonas syringae [10] = assay: Bactericidal activity against Pseudomonas syringae pv. actinidiae 16027 at 1 to 20 times MIC after 24 hrs by time-kill assay; type: functional, organism-based; in short: as §1
Pseudomonas aeruginosa [11] = assay: Inhibition of Pseudomonas aeruginosa biofilm formation at 10 to 50 uM after 48 hrs; type: functional, organism-based
In short: (§4)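 P. aeruginosa or S. aureus biofilms grown 48 h on coverslips in 12-well plates, with peptide added at inoculation at 5, 10, 25, 50 or 100 μM. Coverslips rinsed, dried at 50 °C and stained with BacLight (SYTO 9/propidium iodide) for 25 min in the dark at room temperature. Examined by fluorescence microscopy at 1000×.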

Pseudomonas aeruginosa [12] = assay: Bactericidal activity against Pseudomonas aeruginosa by time-kill assay; type: functional, organism-based; in short: as §1
[13] = test system: Pseudomonas syringae pv. actinidiae; assay: Antimicrobial activity against Pseudomonas syringae pv. actinidiae 16027 preformed biofilms at 5 to 10 uM after 24 hrs; type: functional; in short: as §3
Pseudomonas aeruginosa [14] = assay: Bactericidal activity against Pseudomonas aeruginosa at 20 times MIC after 24 hrs by time-kill assay relative to control; type: functional, organism-based; in short: as §1
Pseudomonas aeruginosa [15] = assay: Bactericidal activity against Pseudomonas aeruginosa at 20 times MIC after 9 hrs by time-kill assay relative to control; type: functional, organism-based; in short: as §1
Erwinia amylovora [16] = assay: Antimicrobial activity against streptomycin-resistant Erwinia amylovora after 24 hrs by spectrophotometry; type: functional
In short: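 Broth microdilution in Luria broth; overnight culture grown at 28 °C, adjusted to OD600 0.6, mixed 1:1 with a dilution series of peptide prepared in LB containing 0.5% acetic acid. Three replicates per concentration.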

Staphylococcus aureus [17] = assay: Inhibition of Staphylococcus aureus biofilm formation at 10 to 25 uM after 48 hrs; type: functional, organism-based; in short: as §4
Pseudomonas aeruginosa [18] = assay: Antimicrobial activity against Pseudomonas aeruginosa assessed as complete cell lysis at 2 times MIC […]; type: functional, organism-based
Staphylococcus aureus [19] = assay: Antimicrobial activity against Staphylococcus aureus assessed as perturbed cell membrane at 2 times MIC measured after 24 hrs by scanning electron microscopy; type: functional, organism-based
In short: (§5)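 Bacteria grown to OD600 0.3 in LB on glass slides for 24 h, then washed with 10 mM sodium phosphate pH 7.4. Treated 20 min with peptide in LB at twice the upper limit of its MIC, washed, and fixed in 4% glutaraldehyde 1 h. Dehydrated through graded ethanol, dried at 60 °C, platinum coated, and imaged by SEM at 10 kV.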

Escherichia coli [20] = assay: Antimicrobial activity against Escherichia coli after 24 hrs by spectrophotometry; type: functional; in short: as §2
Pseudomonas aeruginosa [21] = assay: Antimicrobial activity against Pseudomonas aeruginosa assessed as outer membrane permeability at 0.5 to 100 uM measured after 1 min by N-phenylnaphthylamine uptake assay; type: functional, organism-based
In short: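 Cells grown overnight in LB at 37 °C, then regrown to OD600 0.5, washed thrice and resuspended to OD600 0.5 in 10 mM phosphate buffer pH 7.0. Peptide (30 μL, 0.5–100 μM) added to 2.94 mL suspension, with NPN at 10 μM final. Fluorescence read at ex 350/em 420 nm, triplicate readings averaged.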

Staphylococcus aureus [22] = assay: Bactericidal activity against Staphylococcus aureus by time-kill assay; type: functional, organism-based; in short: as §1
Pseudomonas aeruginosa [23] = assay: Antimicrobial activity against Pseudomonas aeruginosa assessed as perturbed cell membrane at 2 times MIC measured after 24 hrs by scanning electron microscopy; type: functional, organism-based; in short: as §5
[24] = Antimicrobial activity against Pseudomonas syringae pv. actinidiae 16027 after 24 hrs by spectrophotometry; type: functional; settings: Pseudomonas syringae, 16027, 24 h; in short: as §2
Pseudomonas syringae [25] = assay: Bactericidal activity against Pseudomonas syringae pv. actinidiae 16027 by time-kill assay; type: functional, organism-based; in short: as §1
Pseudomonas aeruginosa [26] = assay: Antimicrobial activity against Pseudomonas aeruginosa after 24 hrs by spectrophotometry; type: functional
Erwinia amylovora [27] = assay: Antimicrobial activity against Erwinia amylovora 1501 after 24 hrs by spectrophotometry; type: functional; settings: Erwinia amylovora, 1501, 24 h; in short: as §2
Staphylococcus aureus [28] = assay: Ratio of gentamycin MIC to compound MIC for Staphylococcus aureus after 24 hrs by spectrophotometry; type: functional
Erwinia amylovora [29] = assay: Bactericidal activity against Erwinia amylovora 1501 at 2 to 20 times MIC after 9 hrs by time-kill assay; type: functional, organism-based; in short: as §1
Staphylococcus aureus [30] = assay: Bactericidal activity against Staphylococcus aureus at 4 to 20 times MIC after 3 hrs by time-kill assay; type: functional, organism-based; in short: as §1
Escherichia coli [31] = assay: Antimicrobial activity against Escherichia coli assessed as complete cell lysis at 2 times MIC measured after 24 hrs by scanning electron microscopy; type: functional, organism-based; in short: as §5
Escherichia coli [32] = assay: Antimicrobial activity against Escherichia coli assessed as perturbed cell membrane at 2 times MIC measured after 24 hrs by scanning electron microscopy; type: functional, organism-based; in short: as §5

With `CCC(C)CCC(=O)N[C@H](CCN)C(=O)N[C@@H](CCN)C(=O)N[C@@H](CCN)C(=O)N[C@@H](CC(C)C)C(=O)N[C@H](Cc1ccccc1)C(=O)N[C@@H](CCN)C(=O)N[C@@H](CCN)C(=O)N[C@@H](CC(C)C)C(N)=O` (stereo partly drawn) ({Hexanoyl(4ξ-Me)}-[dDab][Dab][Dab]L[dF][Dab][Dab]L-NH2) the Activity (Pseudomonas syringae [1]) was “Active”, the MIC (Staphylococcus aureus [2]) was 1 µM (≈ 1 µg/mL) and the inhibition (Pseudomonas syringae [3]) was “Active”. The Activity (Pseudomonas syringae [4]) was “Active”, the Activity (Pseudomonas syringae [5]) was “Active” and the Activity (Staphylococcus aureus [6]) was “Active”. For the same compound, the Activity [7] was “Active”, the Activity (Erwinia amylovora [8]) was “Dose-dependent effect” and the Activity (Staphylococcus aureus [9]) was “Active”. For the same compound, the Activity (Pseudomonas syringae [10]) was “inactive”, the inhibition (Pseudomonas aeruginosa [11]) was “Active” and the Activity (Pseudomonas aeruginosa [12]) was “Dose-dependent effect”. For the same compound, the Activity [13] was “Active”, the Activity (Pseudomonas aeruginosa [14]) was “Active” and the Activity (Pseudomonas aeruginosa [15]) was “Active”. For the same compound, the MIC (Erwinia amylovora [16]) was 5 µM (≈ 5.02 µg/mL), the inhibition (Staphylococcus aureus [17]) was “Active” and the Activity (Pseudomonas aeruginosa [18]) was “Active”. The Activity (Staphylococcus aureus [19]) was “Active”, the MIC (Escherichia coli [20]) was 2.5 µM (≈ 2.51 µg/mL) and the Activity (Pseudomonas aeruginosa [21]) was “Active”. The Activity (Staphylococcus aureus [22]) was “Dose-dependent effect”, the Activity (Pseudomonas aeruginosa [23]) was “Active” and the MIC [24] was 1 µM (≈ 1 µg/mL). For the same compound, the Activity (Pseudomonas syringae [25]) was “Dose-dependent effect”, the MIC (Pseudomonas aeruginosa [26]) was 1 µM (≈ 1 µg/mL) and the MIC (Erwinia amylovora [27]) was 2.5 µM (≈ 2.51 µg/mL). The Ratio (Staphylococcus aureus [28]) was 2, the Activity (Erwinia amylovora [29]) was “Active” and the Activity (Staphylococcus aureus [30]) was “Active”. For the same compound, the Activity (Escherichia coli [31]) was “Active” and the Activity (Escherichia coli [32]) was “Active”.
